Test results published in ChEMBL document CHEMBL2150885, “Dual anticoagulant/antiplatelet persulfated small molecules” (Eur J Med Chem, 2011).
Activity calls are given as the source filed them. The calls are words filed in the database; no cut-off is given here.

Experiments:
[1] = target: Antithrombin-III (Bos taurus) (UniProt P41361); assay: Inhibition of bovine antithrombin-3 at 1 x 10^-3 M
Plasma [2] = assay: Anticoagulant activity in human plasma assessed as concentration required to double thrombin time at 5 x 10^-3 M; format: functional, cell-free
Summary of the method: (§1)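 Pooled citrated human plasma; compounds in water (10% DMSO for some), final 5 × 10⁻³ to 0.05 × 10⁻³ M; heparin 0.1–10 UI/mL as reference. APTT, PT and TT measured on a coagulometer with commercial kits, clotting time in s. Duplicates repeated on three days (n = 6). Concentration doubling clotting time obtained by linear regression of each concentration-response curve.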

Plasma [3] = assay: Anticoagulant activity in human plasma assessed as concentration required to double prothrombin time at 5 x 10^-3 M; format: functional, cell-free; summary of the method: as §1
Plasma [4] = assay: Anticoagulant activity in human plasma assessed as concentration required to double activated partial thromboplastin time; format: functional; summary of the method: as §1
[5] = target: Coagulation factor X (Homo sapiens) (UniProt P00742); assay: Inhibition of human factor 10a using CH3SO2-D-Leu-Gly-Arg-pNA, AcOH as substrate at 1 x 10^-3 M by chromogenic substrate hydrolysis assay
Summary of the method: (§2)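 Chromogenic hydrolysis in 50 mM Tris/HCl pH 8.3, 227 mM NaCl, 0.1% BSA, with and without bovine antithrombin III (1 U/mL final). Human factor Xa 0.5 U/mL with CBS 31.39 […], or human thrombin 0.06 U/mL with Chromozym TH […]. Absorbance at 405 nm, enzyme-free blank subtracted; initial slope vs water control gives % inhibition. Compounds at 1 × 10⁻³ M; n = 6.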

[6] = target: Prothrombin (Homo sapiens) (UniProt P00734); assay: Inhibition of human thrombin using Tosyl-Gly-Pro-Arg-p-nitroaniline as substrate at 1 x 10^-3 M by chromogenic substrate hydrolysis assay; summary of the method: as §2
Plasma [7] = assay: Anticoagulant activity in human plasma assessed as effect on APC level using CBS 42.46 as synthetic substrate at 1 x 10^-3 M; format: functional
Summary of the method: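 Compound in saline added to citrated human plasma. Protein C activated by a snake venom-derived activator; enzyme formed quantified by amidolytic activity on chromogenic substrate CBS 42.46. Calibration curve linear 3–150%; normal and pathological control plasmas verify accuracy. Compounds at 1 × 10⁻³ M.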

MCF7 = assay: Cytotoxicity against human ER-positive MCF7 cells at 1.5 x 10^-4 after 48 hrs; format: cell-based; conditions: mcf7, 48 h
NCI-H460 = assay: Cytotoxicity against human NCI-H460 cells at 1.5 x 10^-4 after 48 hrs; format: cell-based; conditions: nci-h460, 48 h
[8] = Cytotoxicity against human A375-C5 cells at 1.5 x 10^-4 after 48 hrs; format: cell-based; conditions: a375-c5, 48 h
Plasma [9] = assay: Anticoagulant activity in human plasma assessed as effect on prothrombin level by PT clotting time with factor II deficient plasma at 1 x 10^-3 M
Plasma [10] = assay: Anticoagulant activity in human plasma assessed as concentration required to double prothrombin time; format: functional; summary of the method: as §1
Platelet [11] = assay: Antiplatelet activity against thrombin receptor-activating peptide-6-induced platelet aggregation in human blood at 6.25 x 10^-4 M measured for 6 mins by multiplate electrical impedance aggregometry; format: functional, cell-based
Summary of the method: (§3)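 Hirudin-anticoagulated (final […]) healthy-donor whole blood, used within 0.5–1 h. Compound in saline to final 6.25 × 10⁻⁴ M; saline control, acetylsalicylic acid 6.25 × 10⁻⁴ M reference. Blood mixed with saline at 37 °C for 180 s, then agonist at final TRAP-6 […], arachidonic acid 0.5 mM or ADP […]. Impedance recorded 6 min; AUC from mean of two curves, accepted if within 20%.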

Platelet [12] = assay: Antiplatelet activity against arachidonic acid-induced platelet aggregation in human blood at 6.25 x 10^-4 M measured for 6 mins by multiplate electrical impedance aggregometry; format: functional, cell-based; summary of the method: as §3
Platelet [13] = assay: Antiplatelet activity against adenosine diphosphate-induced platelet aggregation in human blood at 6.25 x 10^-4 M measured for 6 mins by multiplate electrical impedance aggregometry; format: functional, cell-based; summary of the method: as §3

Chain of Coagulation factor X (Homo sapiens) (P00742 41-179 limits assumed): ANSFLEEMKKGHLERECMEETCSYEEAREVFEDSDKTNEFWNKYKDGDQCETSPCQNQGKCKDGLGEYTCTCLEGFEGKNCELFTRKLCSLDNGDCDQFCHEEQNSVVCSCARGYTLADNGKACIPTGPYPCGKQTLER
Chain of Coagulation factor X (Homo sapiens) (P00742 235-488 limits assumed): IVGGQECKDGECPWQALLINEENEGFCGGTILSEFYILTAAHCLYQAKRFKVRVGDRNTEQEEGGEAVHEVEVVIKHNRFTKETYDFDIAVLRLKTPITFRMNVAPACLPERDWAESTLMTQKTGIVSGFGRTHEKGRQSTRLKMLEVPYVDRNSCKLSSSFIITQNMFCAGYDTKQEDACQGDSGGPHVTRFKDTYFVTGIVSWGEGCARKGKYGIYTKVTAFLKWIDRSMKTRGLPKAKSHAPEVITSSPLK
Chain of Antithrombin-III (Bos taurus) (P41361 whole entry): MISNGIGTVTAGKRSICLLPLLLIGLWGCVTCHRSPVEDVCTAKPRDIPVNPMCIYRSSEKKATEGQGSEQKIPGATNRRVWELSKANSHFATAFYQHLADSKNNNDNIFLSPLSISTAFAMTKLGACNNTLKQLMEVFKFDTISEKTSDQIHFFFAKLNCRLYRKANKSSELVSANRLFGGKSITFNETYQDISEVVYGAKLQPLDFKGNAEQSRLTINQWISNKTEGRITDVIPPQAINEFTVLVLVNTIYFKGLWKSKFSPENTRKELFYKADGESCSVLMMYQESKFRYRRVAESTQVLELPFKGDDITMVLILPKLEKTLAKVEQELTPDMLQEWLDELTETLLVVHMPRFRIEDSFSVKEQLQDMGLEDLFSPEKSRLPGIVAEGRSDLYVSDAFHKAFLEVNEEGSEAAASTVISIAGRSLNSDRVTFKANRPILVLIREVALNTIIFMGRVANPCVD

SMILES	inhibition [1]	Activity (Plasma [2])	Activity (Plasma [3])	2aPTT (Plasma [4])	Activity (Plasma [4])	inhibition [5]	inhibition [6]	Activity (Plasma [7]) [%]	Activity (MCF7)	Activity (NCI-H460)	Activity [8]	Activity (Plasma [9]) [%]	2PT (Plasma [10]) [mM]	Activity (Plasma [10])	AUC (Platelet [11]) [AU.min]	AUC (Platelet [12]) [AU.min]	AUC (Platelet [13]) [AU.min]
O=C(O)c1cc(OS(=O)(=O)[O-])c(OS(=O)(=O)[O-])c(OS(=O)(=O)[O-])c1.[Na+].[Na+].[Na+]	inactive	inactive	inactive	1.96 mM	Dose-dependent effect	inactive	inactive	101	Non-toxic	Non-toxic	Non-toxic	61.5					
Cc1cc(=O)oc2cc(O[C@@H]3O[C@H](COS(=O)(=O)[O-])[C@@H](OS(=O)(=O)[O-])[C@H](OS(=O)(=O)[O-])[C@H]3OS(=O)(=O)[O-])ccc12.[Na+].[Na+].[Na+].[Na+]	inactive	inactive		1.18 mM	Dose-dependent effect	inactive	inactive	97	Non-toxic	Non-toxic	Non-toxic	64.5	> 5	Dose-dependent effect			
COc1ccc([C@@H]2CC(=O)c3c(O)cc(O[C@@H]4O[C@H](CO[C@@H]5O[C@@H](C)[C@H](OS(=O)(=O)[O-])[C@@H](OS(=O)(=O)[O-])[C@H]5OS(=O)(=O)[O-])[C@@H](OS(=O)(=O)[O-])[C@H](OS(=O)(=O)[O-])[C@H]4OS(=O)(=O)[O-])cc3O2)cc1O.[Na+].[Na+].[Na+].[Na+].[Na+].[Na+] [HEXASULFATED HESPERIDIN]				4.13 ×10⁻⁴ M				85	Non-toxic	Non-toxic	Non-toxic	47.5			1200	150	150
O=c1oc2c(OS(=O)(=O)O)c(OS(=O)(=O)O)cc3c(=O)oc4c(OS(=O)(=O)O)c(OS(=O)(=O)O)cc1c4c23		inactive	inactive														
CC(=O)Oc1ccccc1C(=O)O																230	
O=C(/C=C/c1ccc(OS(=O)(=O)[O-])c(OS(=O)(=O)[O-])c1)O[C@@H]1C[C@](OS(=O)(=O)[O-])(C(=O)O)C[C@@H](OS(=O)(=O)[O-])[C@H]1OS(=O)(=O)[O-].[Na+].[Na+].[Na+].[Na+].[Na+] [CHLOROGENIC ACID PERSULFATE]	inactive	inactive	inactive	3.66 mM	Dose-dependent effect	inactive	inactive	95				82					
O=S(=O)([O-])OCc1ccccc1O[C@@H]1O[C@H](COS(=O)(=O)[O-])[C@@H](OS(=O)(=O)[O-])[C@H](OS(=O)(=O)[O-])[C@H]1OS(=O)(=O)[O-].[Na+].[Na+].[Na+].[Na+].[Na+] [SALICIN PERSULFATE]	inactive	inactive		0.899 mM	Dose-dependent effect	inactive	inactive	93	Non-toxic	Non-toxic	Non-toxic	66	> 5	Dose-dependent effect			
